Data: ChEMBL document CHEMBL4513216, “Probing the Open Global Health Chemical Diversity Library for Multistage-Active Starting Points for Next-Generation Antimalarials” (ACS Infect Dis, 2020)

Assay: Toxicity liver stage against HepG2, at 10uM
Type: cell-based
Design: test concentration 10 uM, cell line HepG2-A16-CD81EGFP
Conditions: human, HepG2-A16-CD81EGFP cells; read-out: INHIBITION
Summary of the method: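 Uninfected HepG2-A16-CD81EGFP cells, 3 × 10^3 per well, 1536-well, plated on prespotted compound at 10 μM final, parasite-free screening media added to match infected plates; puromycin 10 μM positive, DMSO 0.5% negative; run in parallel with 48 h PbLuc assay at 37 °C, 5% CO2; viability by CellTiter-Glo luminescence, normalized to controls.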

SMILES	cytotoxicity at 10 µM [%]
Cc1cccc(O[C@H]2COCCN(C3CCOCC3)C2)n1	9.09
CCN(CC)C1(Cc2cc(CC(C)C)on2)COC1	2.23
CO[C@H]1COCCN(C(=O)c2ccc(C#N)cc2)C1	4.94
CC(=O)c1ccc(N2CCN(C(=O)c3cnn4c3OCCC4)CC2)cc1	8.44
CCOC1CC2(CCN(C(=O)COC)CC2)c2cc(C)ccc21 (centres undefined)	-142
CC(=O)N1Cc2nccn2CC(CNC(=O)c2ccnnc2)C1 (centres undefined)	-138
COC[C@]12COC[C@H]1CN(Cc1cccnc1OC)C2	-9.83
CCS(=O)(=O)Nc1ccc2oc(C)c(C(=O)OC)c2c1	5.87
CCN1CCN(C(=O)Cn2ncc3c2c(C)nn3C(C)C)CC1	6.5
CCn1nc(C)c2nnn(CC(=O)Nc3cccc(F)c3)c(=O)c21	8.44
O=C(CCn1ccnc1)N1CCC(c2nnc(-c3ccccn3)o2)CC1	3.29
O=S(=O)(N1CCOCC1)N1CCCC(c2ccccn2)C1 (centres undefined)	2.23
COCC(=O)N1CCCC(C(=O)c2cnn(-c3ccc(F)cc3)c2N)C1 (centres undefined)	9.71
O[C@H]1CN(Cc2cc3ccccc3o2)CC[C@@]12CCCO2	-21.9
Cc1cc(C)nc(C2CCN(C(=O)c3cncnc3C)C2)n1 (centres undefined)	5.16
Cc1ccc2c(c1)C(=O)NCC1(CCN(C(=O)c3scnc3C)CC1)O2	-17.3
CC(C)N1CCC(Cc2cncc(-c3ccccc3C(=O)O)n2)C1 (centres undefined)	-10
CC(=O)N1CCCCC1c1nc(C)cc(-c2ccccc2C(=O)O)n1 (centres undefined)	-12.8
Cc1nc(C2CCN(C(=O)c3ccnn3C)CC2)c2sccn12	-10.7
Cc1cccnc1CN1CCC2(CC(Nc3ccncn3)C2)C1 (centres undefined)	-6.36
CN(c1ccncn1)C1CC2(CCN(C(=O)c3cccn3C)C2)C1 (centres undefined)	-8.05
CC(C)N1CCC(c2cc(C(F)(F)F)n3ccnc3n2)CC1	-16.2

SMILES	cytotoxicity at 10 µM [%]
C[C@]1(O)CN(Cc2ccc(C(=O)O)cc2)CC[C@@H]1Oc1cccc(F)c1	-6.66
CC(C)NC(=O)CN(C)C(=O)c1c(Cl)c2ccccc2n1C	5.26
COCCNC(=O)c1ccc(NCc2csc(C)n2)cc1Cl	6.81
COC(=O)C1CN(Cc2ccn(-c3ccc(F)cc3)n2)C[C@@H](C)O1 (some centres undefined)	-4.52
Cc1ccc(N2CCCC(N(C)Cc3cc(C)on3)C2)nn1 (centres undefined)	17.5
CCCNC(=O)Cn1cc(C#N)c(=O)c2cc(Br)ccc21	-0.842
Cc1n[nH]c(C2CN(C(=O)c3ccoc3C)CCO2)n1 (centres undefined)	-22.4
COc1c(C2CCCN2C(=O)c2ccoc2)c(C)nn1C (centres undefined)	4
CC(C)c1nnc(CNc2ccc(SC(F)(F)F)cc2)o1	11.5
Cc1cccc(C)c1CNC1(CCO)CCOCC1	1.93
CCC(CC)(CC(=O)OC)NC(=O)Nc1nnc(-c2ccccn2)s1	-8.68
CC(C)Oc1cccc(CNC(=O)N2CCC(N3CC=CC3)C2)c1 (centres undefined)	0.477
Fc1ccc(-c2ccc(CNC3CCc4ncnn4C3)o2)cc1 (centres undefined)	-7.62
CCCS(=O)(=O)CC(=O)N1CCN(CC2CC2)c2ccccc21	-7.44
CSCCC(NC(=O)c1ccccc1)C(=O)N(C)Cc1ccsc1 (centres undefined)	7.17
CC(NC(=O)C1CC1)C(=O)N(C)Cc1ccsc1 (centres undefined)	3.64
O=C(CCc1ccsc1)N1CCC(C(=O)O)(c2ccccc2)CC1	12.4
Cc1cccc(NS(=O)(=O)c2ccc(C#N)nc2)c1C#N	0.0489
Cc1cccc(C(C)(C)CNC(=O)CN(C)S(=O)(=O)c2cccnc2)c1	7.41
CN(C)c1cccc(CNC(=O)Nc2cc(C#N)ccc2Cl)n1	21.6
Cc1ccc2cccc(S(=O)(=O)N(C)CC3CCN(C)C3)c2n1 (centres undefined)	1.5
O=C(c1cnc2[nH]c(=O)[nH]c(=O)c2c1)N1CCCC1C1CCCC1 (centres undefined)	6.22

SMILES	cytotoxicity at 10 µM [%]
CC(NC1(CNC(=O)C(C)(C)C#N)CCOCC1)c1ccccc1 (centres undefined)	7.35
COC(=O)CCN1CCCC1c1cccc2c1OCCO2 (centres undefined)	17.7
Cc1cc(C)n(CCCNC(=O)[C@@H](C)NC(=O)OC(C)(C)C)n1	-8
Cc1nc(C)c(C(=O)N2CCCC2c2nnc3n2CCCCC3)s1 (centres undefined)	-2.62
Cn1ccnc1CC1CCCN(C(=O)Nc2cccn(C)c2=O)C1 (centres undefined)	-4.79
CC(=O)NCC(=O)N1C[C@@H](C)[C@@]2(CCN(c3ccsc3)C2=O)C1	-74.7
OCCNc1nccc(-c2c[nH]nc2-c2cccnc2)n1	-8.22
COc1ccc(OC)c(-n2cnnc2C)c1	1.24
Cc1cccc(-n2cc(CNc3ncnc4c3CCNCC4)cn2)c1	3.96
CSCC[C@@H](CO)n1ccnc1-c1ccc(C)o1	7.02
O=C(CN1CCC(c2ccccc2)CC1)NCc1cc2n(n1)CCNC2	3.03
COC[C@@]12CC[C@@H](N3CCOCC3)C[C@H]1CCN(c1nc(CO)cs1)C2	-3.61
COc1ccc(CN2CCn3cncc3C2)cc1Cn1cncn1	7.55
CC(C)c1nc(CNc2nccc(CCC(F)(F)F)n2)cs1	1.24
O=C(c1cccc(Cl)c1)C1CCCN(c2nnc(C3CCC3)o2)C1 (centres undefined)	0.409
O=C(c1ccncc1Cl)N1CCN(Cc2ccco2)C(CCO)C1 (centres undefined)	-9.84
Cc1ncsc1CN1CCN(C)C2(CCC(=O)N(CCO)CC2)C1 (centres undefined)	-9.8
CCC[C@@H]1CN(C(=O)c2c(F)ccc(C)c2Cl)C[C@H]1C(=O)O	-4.39
O=C(c1cnc(O)cc1O)N1CCCC(CCc2ccccc2F)C1 (centres undefined)	-2.24
CNCCN1C(=O)CC[C@H]2CN(c3cnc4ccccc4n3)CC[C@H]21	-1.62
O=C(c1cc(Cn2ccc3ccccc32)[nH]n1)N1CCOCC1	-1.01
CC(C)=CCN1CCN(Cc2nc3ccccc3[nH]2)[C@H]2CS(=O)(=O)C[C@H]21	-132

SMILES	cytotoxicity at 10 µM [%]
COC(=O)N1CCCCC1C(=O)N1CCCN(c2ccnc(C)c2)CC1 (centres undefined)	-3.76
CCOCCn1nc(C)cc1C(=O)N1CC[C@@](O)(COC)C(C)(C)C1	-1.66
CN(CCCC1CCCO1)S(=O)(=O)NCc1ccccc1 (centres undefined)	2.2
CCN(CC1CCCN(CCc2cccc(OC)c2)C1)C(=O)CN(C)C (centres undefined)	9.05
CSc1nccc(NCc2cc3n(n2)CCCN(C(=O)C2CCC2)C3)n1	-118
Cc1cc(N2CCC3(CCCN(CCO)C3=O)C2)nc2cc(Cl)ccc12 (centres undefined)	3.72
CCc1nc(NC2CCCN(C(=O)C3CC3)C2)c2cnn(C)c2n1 (centres undefined)	-1.05
Cc1cc(C)n(CC(C)NC2CCN(Cc3cccnc3)CC2)n1 (centres undefined)	2.45
O=C(O)c1cccc(CC2CCN(c3ncccn3)CC2)c1	-134
Cc1nnc(CN(C)Cc2ccc(C(=O)Nc3sccc3C#N)cc2)o1	-6.88
Cc1cc(NCCNc2ncccc2C)n2nc(C)cc2n1	2.41
CS(=O)(=O)N(Cc1ccon1)c1ccc(F)cc1	2.24
CC(C)Nc1cc(N2CCC(n3cc(C4CCCC4)nn3)CC2)ncn1	7.81
O=C(c1cnc2ccccc2c1)N1CCCC(O)(CN2CCCC2)C1 (centres undefined)	9.27
CNC(=O)c1noc(Cn2ncc3ccccc3c2=O)n1	-5.35
CC(C)NS(=O)(=O)c1cc(C(=O)O)cc(-c2ccc(CN(C)C)cc2)c1	13.3
CCSc1ncc(Cl)c(C(=O)NC(CCSC)C(=O)O)n1 (centres undefined)	-8.91
CCC(NC(=O)c1nn(C)cc1C(=O)O)c1ccccc1 (centres undefined)	-7.41
Cc1nnc(NCc2ccccc2S(=O)(=O)N(C)C)c(C#N)c1C	-8.51
Cc1cnn(CC2CCCN2C(=O)c2ccc(-n3cccn3)nc2)c1 (centres undefined)	-15.7
Cc1cccc(OCCCNC(=O)NC(C)c2nncn2C)c1 (centres undefined)	-7.5
Cc1cc(NC(=O)CN(C)C2CCCN(c3cccnn3)C2)n(C)n1 (centres undefined)	-12.4

SMILES	cytotoxicity at 10 µM [%]
CN1CCC(NC(=O)NCCNc2ccccn2)CC1	-1.72
COc1ccc(CNCC2CCN(CC(C)O)CC2)c2ccccc12 (centres undefined)	-11.5
CCc1ccc(C(=O)N2CCN(CC(C)O)CC2)o1 (centres undefined)	-8.18
COc1cccc2cc(CNC(C)(C)C(=O)N3CCC(O)CC3)oc12	-12.2
Cc1cc(C2CCCN(CCCS(=O)(=O)c3ccccc3)C2)n[nH]1 (centres undefined)	-7.64
Cn1cnnc1C1CCCN(C(=O)c2cc(Cl)c3c(c2)OCO3)C1 (centres undefined)	-1.08
Cc1cc(CN(C)C(=O)c2ccc(C(F)(F)F)nc2)no1	2.05
Cc1cc(C)c(CNC(=O)N2CCCC2c2cccn2C)c(=O)[nH]1 (centres undefined)	-2.82
Cc1nc2ccccc2nc1CN1CCCC1c1c(C)nn(C)c1C (centres undefined)	-1.78
Cc1cccnc1[C@]1(O)CC[C@H]2CN(Cc3cccc(Cl)c3Cl)C[C@H]21	-5.86
c1csc(CN2CCCn3nnc(COCC4CC4)c3C2)n1	-101
O=C(N1CCOCC1)N1CCc2ncc(CN3CCCCC3)n2CC1	-87.7
Cc1cc(F)ccc1C(=O)N1C[C@@H]2COC[C@]2(CN(C)C)C1	-142
NCCCNS(=O)(=O)Cc1ccc(Br)cc1	-0.447
Cc1occc1C(=O)N1C[C@@H]2OCCN(C(C)C)[C@@H]2C1	-73.4
CN(C)C[C@@H]1CCC[C@@H]2CN(c3ncccn3)C[C@@H]21	5.85
O=C(c1cscn1)N1CCC2(CN(Cc3nccs3)C2)C1	-72.6
O=C1[C@H]2CN(Cc3ccncc3)C[C@H]2CN1c1ccsc1	-81.1
Cc1nc(CN2C[C@@H]3CN(C(=O)c4cccn4C)C[C@@H]3C2)cs1	0.346
Cc1ccc(CN2C[C@@H]3C[C@H](C(=O)NCC4CC4)N(C)[C@@H]3C2)o1	-3.63
CSc1nc(N)c2c(n1)N=C1COC(=O)C1C2c1cccc(Cl)c1 (centres undefined)	37.5
